Source: ChEMBL document CHEMBL3351998, “Discovery of potent and specific dihydroisoxazole inhibitors of human transglutaminase 2” (J Med Chem, 2014)

Key:
[1] = target: T1, Protein-glutamine gamma-glutamyltransferase (Homo sapiens) (UniProt P21980); experiment: Inhibition of human transglutaminase 2 using ((benzyloxy)carbony l)-L-glutaminylglycine peptide substrate assessed as Kinh/Ki ratio by GDH coupled assay
T1 sequence (whole entry): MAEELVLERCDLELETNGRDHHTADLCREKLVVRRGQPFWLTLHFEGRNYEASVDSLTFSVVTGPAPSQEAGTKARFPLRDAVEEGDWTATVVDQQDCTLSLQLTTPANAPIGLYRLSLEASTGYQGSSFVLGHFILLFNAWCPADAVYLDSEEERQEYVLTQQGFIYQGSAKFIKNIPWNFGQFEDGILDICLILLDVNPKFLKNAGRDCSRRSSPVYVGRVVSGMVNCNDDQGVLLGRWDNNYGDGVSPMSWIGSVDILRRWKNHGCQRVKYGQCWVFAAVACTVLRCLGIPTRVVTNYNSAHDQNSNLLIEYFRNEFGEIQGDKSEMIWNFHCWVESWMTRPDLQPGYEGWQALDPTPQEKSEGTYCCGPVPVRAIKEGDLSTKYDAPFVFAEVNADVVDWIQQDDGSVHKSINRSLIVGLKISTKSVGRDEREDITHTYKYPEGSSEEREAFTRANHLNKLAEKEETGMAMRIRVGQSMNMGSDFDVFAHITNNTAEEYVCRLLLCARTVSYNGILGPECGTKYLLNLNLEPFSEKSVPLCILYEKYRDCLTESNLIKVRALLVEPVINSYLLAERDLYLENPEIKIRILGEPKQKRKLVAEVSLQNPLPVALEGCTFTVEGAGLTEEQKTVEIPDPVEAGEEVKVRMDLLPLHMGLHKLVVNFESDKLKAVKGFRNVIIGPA
How it was run: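 Human TG2 (V224G variant) or codon-optimized murine TG2, E. coli-expressed, final ~0.34 and 0.22 μM respectively. Buffer: 200 mM MOPS pH 7.2, 5 mM CaCl2, 10 mM α-ketoglutarate, 300 μM NADH, 36 U/mL bovine GDH. Z-Gln-Gly at 10/20 mM. Inhibitors typically at 100/33.3/11.1/3.7 μM, 1% DMSO, added after ≥5 min pre-equilibration. A340 progress curves fitted to exponential decay; kinh/Ki from irreversible inhibition model.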

[2] = target: T2, Protein-glutamine gamma-glutamyltransferase E (Homo sapiens) (UniProt Q08188); experiment: Inhibition of human transglutaminase 3 using ((benzyloxy)carbonyl)-L-glutaminyl-L-serine peptide substrate assessed as Kinh/Ki ratio by GDH coupled assay
T2 sequence (whole entry): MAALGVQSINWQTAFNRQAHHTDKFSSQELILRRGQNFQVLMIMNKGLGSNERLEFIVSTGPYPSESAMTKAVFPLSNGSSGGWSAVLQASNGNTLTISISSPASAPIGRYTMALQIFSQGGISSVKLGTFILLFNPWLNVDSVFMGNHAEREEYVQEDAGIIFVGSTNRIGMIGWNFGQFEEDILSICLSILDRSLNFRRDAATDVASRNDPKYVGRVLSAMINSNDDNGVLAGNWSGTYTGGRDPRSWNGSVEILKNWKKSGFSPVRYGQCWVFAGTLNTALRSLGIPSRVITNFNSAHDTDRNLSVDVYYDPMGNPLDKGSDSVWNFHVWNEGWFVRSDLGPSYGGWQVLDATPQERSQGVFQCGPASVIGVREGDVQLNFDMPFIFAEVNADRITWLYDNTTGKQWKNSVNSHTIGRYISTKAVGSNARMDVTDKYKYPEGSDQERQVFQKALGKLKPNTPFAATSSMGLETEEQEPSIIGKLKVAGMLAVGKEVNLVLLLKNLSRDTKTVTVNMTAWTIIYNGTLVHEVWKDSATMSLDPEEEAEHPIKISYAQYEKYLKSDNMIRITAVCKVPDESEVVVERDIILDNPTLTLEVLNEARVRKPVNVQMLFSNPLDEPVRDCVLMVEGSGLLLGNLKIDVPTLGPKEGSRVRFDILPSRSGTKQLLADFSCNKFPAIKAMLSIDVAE
How it was run: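 His-tagged human TG3 activated by cathepsin L (1 μg per 25 μg TG3, MES pH 6.0, 30 min), then quenched with 50 μM E64 for 10 min. Final TG3 ~0.43 μM in 200 mM MOPS pH 7.2, 5 mM CaCl2, 10 mM α-ketoglutarate, 300 μM NADH, 36 U/mL GDH. Z-Gln-Ser at 20/40 mM. Enzyme pre-equilibrated 30 min before inhibitors (typically 100/33.3/11.1/3.7 μM) were added. A340 curves fitted; kinh/Ki from irreversible model.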

[3] = Half life in CD-1 mouse at 50 mg/kg, po; format: ADME, organism-based; design: dose 50 mg/kg, route oral; settings: in vivo
How it was run: (§1)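 Male CD-1 mice (6−8 weeks, cohorts of five) fasted ~6 h, then gavaged (10 μL/g) with inhibitor mixtures at 50 mg/kg each compound. Vehicle: 25 mg/mL per compound in 1 M HCl/10% Tween-80/25% ethanol, diluted 5-fold into 0.94% methylcellulose in 250 mM trisodium citrate. Blood sampled at 5, 20 (saphenous) and 60 min (cardiac). Plasma quantified by LC-MS (ESI-QTOF) against standard curves.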

[4] = Plasma concentration in CD-1 mouse at 50 mg/kg, po after 5 mins; format: ADME, organism-based; design: dose 50 mg/kg, route oral; how it was run: as §1
[5] = Plasma concentration in CD-1 mouse at 50 mg/kg, po after 20 mins; format: ADME, organism-based; design: dose 50 mg/kg, route oral; how it was run: as §1

Structure (SMILES)	Ratio [1]	Ratio [2]	half-life [3]	concentration at 5 min [4]	concentration at 20 min [5]
O=C(N[C@@H]1C[C@@H](C(=O)NC[C@@H]2CC(Br)=NO2)N(C(=O)OCc2cnc3ccccc3c2)C1)c1cccnc1	108	< 1	15 min	–	–
O=C(NC[C@@H]1CC(Br)=NO1)[C@@H]1CCCN1C(=O)OCc1cnc2ccccc2c1	16.9	< 1	15 min	2100 ng/mL	1200 ng/mL
O=C(NC[C@@H]1CC(Br)=NO1)[C@@H]1C[C@@H](O)CN1C(=O)OCc1cnc2ccccc2c1	12.5	< 1	15 min	–	–
O=C(N[C@@H]1C[C@@H](C(=O)NC[C@@H]2CC(Br)=NO2)N(C(=O)OCc2cnc3ccccc3c2)C1)c1ccc(O)cc1	56.4	< 1	15 min	–	–

Other lines, results leading:

Ratio [1]	Ratio [2]	half-life [3]	concentration at 5 min [4]	concentration at 20 min [5]	Structure (SMILES)
48.6	< 1	15 min	–	–	O=C(NC[C@@H]1CC(Br)=NO1)[C@@H]1C[C@@H](c2ccccc2)CN1C(=O)OCc1cnc2ccccc2c1
13.8	< 1	15 min	–	–	O=C(NC[C@@H]1CC(Br)=NO1)[C@@H]1C[C@@H](OCc2ccccc2)CN1C(=O)OCc1cnc2ccccc2c1
91.1	< 1	15 min	–	–	O=C(NC[C@@H]1CC(Br)=NO1)[C@@H]1C[C@@H](c2ccc(O)cc2)CN1C(=O)OCc1cnc2ccccc2c1
13.4	< 1	15 min	2900 ng/mL	2100 ng/mL	O=C(NC[C@@H]1CC(Br)=NO1)[C@@H]1C[C@H](F)CN1C(=O)OCc1cnc2ccccc2c1
